Assay results pooled from the literature.
Each line is one published result; the experiments were not run side by side.
GLO1: Lactoylglutathione lyase (GLO1, Homo sapiens, UniProt Q04760)
MAOB: Amine oxidase [flavin-containing] B (MAOB, Homo sapiens, UniProt P27338)

target	test	conditions	inhibition	SMILES
Histamine H1 receptor (HRH1, Homo sapiens, UniProt P35367)	ligand displacement, radioligand	10 µM	< 50%	NC/C(=C\F)COc1cccc(Cn2c(=S)[nH]c(=O)c3[nH]cnc32)c1
Beta-1 adrenergic receptor (ADRB1, Homo sapiens, UniProt P08588)	cell-free assay	10 µM	-1.5%	Cc1cc(F)cc2c(CCC(=O)N[C@@H]3C(=O)NC[C@H]3O)c(-c3ccc(F)cc3)[nH]c12
Endothelin receptor type B (EDNRB, Homo sapiens, UniProt P24530)	ligand displacement, radioligand	10 µM	0%	CCN1/C(=C/C(C)=O)Sc2ccc(F)cc21
GLO1	enzyme activity, inhibitor	1 µM	46.1%	O=C(N[C@@H](CSCc1ccc([N+](=O)[O-])cc1)C(=O)NO)c1ccccc1
MAOB	enzyme activity, inhibitor	1 µM	52%	O=C(Nc1ccc(Cl)cc1)c1ccc2c(c1)C(=O)NC2=O
GLO1	enzyme activity, inhibitor	1 µM	31.4%	O=C(N[C@@H](CSCc1ccccc1)C(=O)NO)c1ccccc1
MAOB	enzyme activity, inhibitor	1 µM	25%	O=C(Nc1ccccc1)c1ccc2c(c1)C(=O)NC2=O
Serine/threonine-protein kinase NLK (NLK, Homo sapiens, UniProt Q9UBE8)	cell-free assay, inhibitor	0.1 µM, lysate	-4.94%	Cc1cc(O)c(-c2ccc([C@@H](C)CN(C)C)cc2)c2c1[nH]c(=O)c1sccc12
MAOB	enzyme activity, inhibitor	1 µM	63.9%	O=C(Nc1cccc(Cl)c1)c1ccc2c(c1)C(=O)NC2=O
Ribosomal protein S6 kinase alpha-6 (RPS6KA6, Homo sapiens, UniProt Q9UK32)	enzyme activity, inhibitor	0.2 µM	16.8%	C#Cc1cc(-c2cc(Nc3nc(N[C@@H](C)c4ccc(F)cn4)ncc3Cl)n[nH]2)ccc1C=O
